Data on 1 molecule can be found in ChEMBL document CHEMBL4422663, “Suppression of Tumor Growth and Metastases by Targeted Intervention in Urokinase Activity with Cyclic Peptides” (J Med Chem, 2019).

Calls of active or inactive are those of the source. The rule behind the calls is not given here. Positions of bridges follow the written chain, without caps; N, C: chain ends. Residues, ends and D or L forms follow the SMILES beside them.

The target in series [1] is Plasma kallikrein (Homo sapiens, UniProt P03952). Kind of series: Inhibition of human plasma kallikrein preincubated for 15 mins followed by chromogenic substrate addition.
Plasma kallikrein (Homo sapiens, UniProt P03952), sequence (P03952 20-390 limits assumed): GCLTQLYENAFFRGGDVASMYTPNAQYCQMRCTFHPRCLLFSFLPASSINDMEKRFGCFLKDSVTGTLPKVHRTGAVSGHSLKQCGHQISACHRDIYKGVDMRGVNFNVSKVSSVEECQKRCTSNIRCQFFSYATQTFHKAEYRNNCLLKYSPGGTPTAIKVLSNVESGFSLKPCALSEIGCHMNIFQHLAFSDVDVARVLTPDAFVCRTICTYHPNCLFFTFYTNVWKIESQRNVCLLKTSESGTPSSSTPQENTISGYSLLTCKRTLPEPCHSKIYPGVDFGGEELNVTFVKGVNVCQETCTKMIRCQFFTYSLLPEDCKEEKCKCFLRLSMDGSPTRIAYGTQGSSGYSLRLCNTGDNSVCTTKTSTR
Plasma kallikrein (Homo sapiens, UniProt P03952), sequence (P03952 391-638 limits assumed): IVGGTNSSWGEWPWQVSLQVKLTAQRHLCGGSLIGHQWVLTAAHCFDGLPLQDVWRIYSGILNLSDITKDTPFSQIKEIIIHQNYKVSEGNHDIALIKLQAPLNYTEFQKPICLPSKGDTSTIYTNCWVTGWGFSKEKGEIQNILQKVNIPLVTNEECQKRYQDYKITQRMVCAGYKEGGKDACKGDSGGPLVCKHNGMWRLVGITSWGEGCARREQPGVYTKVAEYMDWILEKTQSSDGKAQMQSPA
Series [2] has as its target Plasma kallikrein (Mus musculus, UniProt P26262). Kind of series: Inhibition of mouse plasma kallikrein preincubated for 15 mins followed by chromogenic substrate addition.
Series [3] addresses Tissue-type plasminogen activator (Homo sapiens, UniProt P00750). Nature of the series: Inhibition of human tissue-type plasminogen activator preincubated for 15 mins followed by chromogenic substrate addition.
Series [4] has as its target Plasminogen (Homo sapiens, UniProt P00747). Nature of the series: Inhibition of human plasmin preincubated for 15 mins followed by chromogenic substrate addition.
In series [5] the target is Plasminogen (Mus musculus, UniProt P20918). Kind of series: Inhibition of mouse plasmin preincubated for 15 mins followed by chromogenic substrate addition.
Plasminogen (Mus musculus, UniProt P20918), sequence (P20918 98-581 limits assumed): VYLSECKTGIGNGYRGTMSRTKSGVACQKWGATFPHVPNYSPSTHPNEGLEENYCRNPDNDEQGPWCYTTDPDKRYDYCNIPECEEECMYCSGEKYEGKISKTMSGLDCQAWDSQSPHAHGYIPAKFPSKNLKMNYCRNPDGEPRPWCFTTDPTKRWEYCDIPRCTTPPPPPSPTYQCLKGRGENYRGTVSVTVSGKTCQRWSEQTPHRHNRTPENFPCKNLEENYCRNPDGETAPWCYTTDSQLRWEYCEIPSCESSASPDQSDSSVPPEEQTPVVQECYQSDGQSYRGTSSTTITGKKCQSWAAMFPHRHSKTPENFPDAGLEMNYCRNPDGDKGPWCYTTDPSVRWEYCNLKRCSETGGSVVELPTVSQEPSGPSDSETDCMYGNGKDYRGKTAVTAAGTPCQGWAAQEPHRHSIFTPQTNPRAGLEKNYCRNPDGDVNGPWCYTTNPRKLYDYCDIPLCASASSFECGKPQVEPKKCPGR
Plasminogen (Mus musculus, UniProt P20918), sequence (P20918 582-812 limits assumed): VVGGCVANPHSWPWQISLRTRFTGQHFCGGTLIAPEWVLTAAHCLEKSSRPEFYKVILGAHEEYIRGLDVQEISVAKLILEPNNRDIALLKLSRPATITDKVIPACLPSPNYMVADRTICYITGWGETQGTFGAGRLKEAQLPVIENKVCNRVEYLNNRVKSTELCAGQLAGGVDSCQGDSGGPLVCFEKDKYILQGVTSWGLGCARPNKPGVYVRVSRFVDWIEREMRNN
The target of the next series is Prothrombin (Mus musculus, UniProt P19221). Kind of series: Inhibition of mouse thrombin preincubated for 15 mins followed by chromogenic substrate addition.
Series [6] can be described thus: Inhibition of mouse trypsin preincubated for 15 mins followed by chromogenic substrate addition.
Series [7] has as its target T1, Suppressor of tumorigenicity 14 protein (Homo sapiens, UniProt Q9Y5Y6).
T1 sequence (Q9Y5Y6 whole entry): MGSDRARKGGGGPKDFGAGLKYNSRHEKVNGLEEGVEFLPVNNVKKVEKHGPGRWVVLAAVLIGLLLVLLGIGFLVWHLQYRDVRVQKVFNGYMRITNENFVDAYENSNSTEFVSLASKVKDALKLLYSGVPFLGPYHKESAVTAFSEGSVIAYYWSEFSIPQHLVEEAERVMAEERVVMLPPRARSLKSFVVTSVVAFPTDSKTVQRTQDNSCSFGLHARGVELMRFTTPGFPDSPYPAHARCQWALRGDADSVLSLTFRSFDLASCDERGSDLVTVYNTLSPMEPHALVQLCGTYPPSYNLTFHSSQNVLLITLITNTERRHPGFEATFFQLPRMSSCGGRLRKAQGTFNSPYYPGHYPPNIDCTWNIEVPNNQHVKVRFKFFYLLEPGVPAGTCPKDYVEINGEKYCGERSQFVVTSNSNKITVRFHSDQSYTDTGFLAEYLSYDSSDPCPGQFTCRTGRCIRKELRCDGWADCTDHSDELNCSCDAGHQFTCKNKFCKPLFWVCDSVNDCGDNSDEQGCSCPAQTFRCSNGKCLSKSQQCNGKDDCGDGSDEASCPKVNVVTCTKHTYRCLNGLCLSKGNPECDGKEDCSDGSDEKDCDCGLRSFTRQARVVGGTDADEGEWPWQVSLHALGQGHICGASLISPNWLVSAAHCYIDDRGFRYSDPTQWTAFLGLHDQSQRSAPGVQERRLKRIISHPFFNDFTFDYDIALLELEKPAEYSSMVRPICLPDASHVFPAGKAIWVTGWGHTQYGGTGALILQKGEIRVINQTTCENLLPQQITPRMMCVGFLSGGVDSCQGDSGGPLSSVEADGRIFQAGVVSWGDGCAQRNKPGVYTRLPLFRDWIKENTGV
Kind of series: Inhibition of human matriptase preincubated for 15 mins followed by chromogenic substrate addition.

Series [8] deals with Urokinase-type plasminogen activator (Mus musculus) (UniProt P06869). Kind of series: Binding affinity to mouse uPA assessed as dissociation rate constant after 600 secs by SPR assay. A general note: SPR reads the build-up and loss of mass on a sensor chip optically.
Urokinase-type plasminogen activator (Mus musculus), sequence (P06869 21-178 limits assumed): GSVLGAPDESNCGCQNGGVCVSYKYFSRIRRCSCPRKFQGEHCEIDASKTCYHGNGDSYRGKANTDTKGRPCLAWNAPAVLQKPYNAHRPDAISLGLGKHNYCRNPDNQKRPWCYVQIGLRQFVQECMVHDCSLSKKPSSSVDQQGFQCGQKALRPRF
Urokinase-type plasminogen activator (Mus musculus), sequence (P06869 180-433 limits assumed): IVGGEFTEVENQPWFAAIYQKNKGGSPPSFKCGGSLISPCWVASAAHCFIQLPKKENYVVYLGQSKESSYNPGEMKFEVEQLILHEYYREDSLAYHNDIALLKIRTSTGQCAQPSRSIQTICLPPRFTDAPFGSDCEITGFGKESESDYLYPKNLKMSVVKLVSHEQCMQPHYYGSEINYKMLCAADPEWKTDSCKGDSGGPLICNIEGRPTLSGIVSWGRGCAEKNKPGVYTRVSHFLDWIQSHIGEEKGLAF
The target in series [9] is T2, Urokinase-type plasminogen activator (Mus musculus, UniProt P06869). Nature of the series: Binding affinity to mouse uPA by SPR assay.
T2 sequence (P06869 21-178 limits assumed): as the sequence (P06869 21-178 limits assumed) above
T2 sequence (P06869 180-433 limits assumed): as the sequence (P06869 180-433 limits assumed) above
Series [10] concerns the target T2, Urokinase-type plasminogen activator. Nature of the series: Binding affinity to mouse uPA expressed in HEK2936E cells by ITC assay. On the technique in general: ITC needs no label: the signal is the heat of the interaction.
For series [11], the system named is CT26. Kind of series: Cytotoxicity against mouse CT26 cells at 100 uM. The format is cell-based. The following applies: ct26, 100 µM.
Series [12] concerns the target T2, Urokinase-type plasminogen activator. Nature of the series: Inhibition of uPA in presence of 75% mouse […] measured at 2 hrs. The gist of the method: (§1)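 Peptide was preincubated in 75% murine plasma for 0–24 h (sampled at 0, 2, 8 and 24 h). Residual uPA-inhibitory activity was then measured and expressed as IC50.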
Series [13] has the same target. Kind of series: Inhibition of uPA in presence of 75% mouse […] measured at 8 hrs. The gist of the method:
as §1

Series [14] relates to CT26. Nature of the series: Anti-tumor activity against […] mouse CT26 cells allografted in Balb/c mouse assessed as tumor growth inhibition at 1.13 mg/kg, ip administered daily for 15 days and measured on day 16 […]. The settings on record: read-out: TGI. The format is functional. The gist of the method:
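CT-26 cells implanted subcutaneously in right flank of Balb/c mice; once tumors reached about 150~200 mm3, daily intraperitoneal dosing with peptide or saline for 15 days. Mice sacrificed on Day 16; tumors resected and weighed; tumor growth reduction relative to saline group.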

The subject of series [15] is CT26. Nature of the series: Antimetastatic activity against GFP-fused mouse CT26 cells allografted in Balb/c mouse assessed as reduction genomic DNA of metastatic cells at 11.3 mg/kg, ip administered daily for 15 days by qPCR analysis. The format is functional. The following applies: 360 h. The gist of the method:
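Male Balb/c mice (~20 g, 6/group) given 10^6 GFP-CT-26 cells i.v. in 200 µl mixed with peptide or saline, then daily i.p. peptide Day 1–15; sacrificed Day 16. Lung total DNA isolated after homogenization; 200 ng per SYBR Green qPCR, quantified against standard curve of CT-26 DNA spiked into normal lung DNA (0.135%-100%).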
(In general: In qPCR the cycle at which signal appears reflects the starting amount.)

The subject of series [16] is CT26. Kind of series: Antimetastatic activity against GFP-fused mouse CT26 cells allografted in Balb/c mouse assessed as reduction in relative fluorescence at 11.3 mg/kg, ip administered daily for 15 days by fluorescence-based assay. The format is functional. The following applies: 360 h. An outline of the steps: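 Lung metastasis model: male Balb/c mice (~20 g, 6/group) given 10^6 GFP-CT-26 cells i.v. with peptide or saline, daily i.p. dosing Day 1–15, sacrificed Day 16. Resected lungs imaged for GFP with 488 nm excitation, emission 520; signal collected over 20×20 mm2 per lung; non-implanted normal group used for background subtraction.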

Series [17] concerns CT26. Nature of the series: Antimetastatic activity against GFP-fused mouse CT26 cells allografted in Balb/c mouse assessed as reduction in hyperplastic weights at 1.13 mg/kg, ip administered daily for 15 days by fluorescence-based assay. The format is functional, organism-based. The gist of the method: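 GFP-CT-26 cells (10^6) iv into male Balb/c, daily ip treatment Days 1–15, lungs resected and weighed at sacrifice on Day 16. Hyperplastic weight is lung weight minus the mean weight of lungs from non-implanted normal mice.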

For series [18], the system named is CT26. Nature of the series: Antimetastatic activity against GFP-fused mouse CT26 cells allografted in Balb/c mouse assessed as reduction in hyperplastic weights at 11.3 mg/kg, ip administered daily for 15 days by fluorescence-based assay. The format is functional. The settings on record: 360 h. An outline of the steps:
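Lung metastasis model: male Balb/c mice (~20 g, 6/group) given 10^6 GFP-CT-26 cells i.v. with peptide or saline, then daily i.p. dosing Day 1–15. Lungs resected and weighed immediately at sacrifice on Day 16; hyperplastic weight = lung weight minus weight of lungs from non-implanted normal mice.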

Series [19] is described as follows: Toxicity in Balb/c mouse allografted with mouse CT26 cells assessed as effect on body weight at 1.13 to 11.3 mg/kg, ip administered daily for 15 days. The format is organism-based. The following applies: in vivo, 360 h.
The target of series [20] is Urokinase-type plasminogen activator (Mus musculus) (UniProt P06869). Kind of series: Potency index, ratio of Ki for LD1 to Ki for test compound for inhibition of mouse uPA preincubated for 15 mins followed by chromogenic substrate addition.
A short description of series [21]: Stability in 75% mouse plasma assessed as protease-mediated compound degradation measured 24 hrs post dose. The format is ADME, cell-free. The gist of the method:
as §1

Plasma kallikrein (Mus musculus, UniProt P26262), sequence (P26262 20-390 limits assumed): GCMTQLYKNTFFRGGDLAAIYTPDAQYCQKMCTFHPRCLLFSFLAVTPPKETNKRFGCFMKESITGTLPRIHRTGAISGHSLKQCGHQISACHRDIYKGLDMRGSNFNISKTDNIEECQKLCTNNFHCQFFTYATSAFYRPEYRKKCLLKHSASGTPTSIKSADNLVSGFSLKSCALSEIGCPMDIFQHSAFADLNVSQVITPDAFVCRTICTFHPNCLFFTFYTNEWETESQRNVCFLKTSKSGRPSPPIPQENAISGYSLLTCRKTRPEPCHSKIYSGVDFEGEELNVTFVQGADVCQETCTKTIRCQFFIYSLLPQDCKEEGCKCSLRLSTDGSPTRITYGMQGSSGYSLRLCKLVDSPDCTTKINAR
Plasma kallikrein (Mus musculus, UniProt P26262), sequence (P26262 391-638 limits assumed): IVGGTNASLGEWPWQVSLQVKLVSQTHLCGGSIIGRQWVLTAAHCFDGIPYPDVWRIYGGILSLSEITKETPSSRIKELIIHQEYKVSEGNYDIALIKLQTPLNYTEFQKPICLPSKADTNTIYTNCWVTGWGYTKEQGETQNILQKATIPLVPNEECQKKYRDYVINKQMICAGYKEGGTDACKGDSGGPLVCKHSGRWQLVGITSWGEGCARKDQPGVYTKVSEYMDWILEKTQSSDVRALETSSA
Plasminogen (Homo sapiens, UniProt P00747), sequence (P00747 97-580 limits assumed): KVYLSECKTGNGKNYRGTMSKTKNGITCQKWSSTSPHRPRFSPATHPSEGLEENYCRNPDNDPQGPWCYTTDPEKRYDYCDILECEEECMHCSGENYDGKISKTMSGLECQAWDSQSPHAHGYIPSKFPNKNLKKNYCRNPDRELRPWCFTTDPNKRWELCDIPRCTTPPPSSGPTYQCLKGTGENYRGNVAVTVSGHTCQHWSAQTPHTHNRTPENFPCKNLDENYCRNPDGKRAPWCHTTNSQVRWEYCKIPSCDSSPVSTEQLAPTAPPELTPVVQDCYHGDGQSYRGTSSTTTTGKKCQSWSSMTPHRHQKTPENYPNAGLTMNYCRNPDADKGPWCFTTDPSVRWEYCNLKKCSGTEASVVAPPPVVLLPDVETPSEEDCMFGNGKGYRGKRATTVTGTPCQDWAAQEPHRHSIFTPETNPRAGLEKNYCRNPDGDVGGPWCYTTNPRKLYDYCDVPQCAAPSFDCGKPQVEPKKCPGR
Plasminogen (Homo sapiens, UniProt P00747), sequence (P00747 581-810 limits assumed): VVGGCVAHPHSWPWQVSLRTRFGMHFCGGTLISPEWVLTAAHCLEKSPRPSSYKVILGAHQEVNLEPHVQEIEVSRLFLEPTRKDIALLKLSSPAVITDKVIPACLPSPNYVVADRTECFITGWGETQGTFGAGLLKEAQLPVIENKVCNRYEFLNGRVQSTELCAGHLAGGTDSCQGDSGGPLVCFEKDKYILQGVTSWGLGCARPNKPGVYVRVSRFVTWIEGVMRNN
Tissue-type plasminogen activator, sequence (P00750 whole entry): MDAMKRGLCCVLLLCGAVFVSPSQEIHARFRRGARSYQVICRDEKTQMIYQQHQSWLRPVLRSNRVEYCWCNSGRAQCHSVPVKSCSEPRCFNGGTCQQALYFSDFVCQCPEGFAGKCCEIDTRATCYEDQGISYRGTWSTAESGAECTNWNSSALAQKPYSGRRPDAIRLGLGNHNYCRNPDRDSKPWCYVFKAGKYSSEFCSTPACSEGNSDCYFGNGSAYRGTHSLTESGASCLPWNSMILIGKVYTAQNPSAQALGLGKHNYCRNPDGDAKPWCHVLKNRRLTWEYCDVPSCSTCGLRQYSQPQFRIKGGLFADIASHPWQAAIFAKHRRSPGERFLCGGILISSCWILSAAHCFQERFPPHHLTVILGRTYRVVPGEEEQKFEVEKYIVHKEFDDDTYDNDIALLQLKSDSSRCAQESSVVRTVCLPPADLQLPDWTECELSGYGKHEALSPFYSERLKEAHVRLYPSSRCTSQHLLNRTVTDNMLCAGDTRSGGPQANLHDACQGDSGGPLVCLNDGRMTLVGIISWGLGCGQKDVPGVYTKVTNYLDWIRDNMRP

For `CC[C@H](C)[C@@H]1NC(=O)[C@H](Cc2ccc(O)cc2)NC(=O)[C@H](CCCNC(=N)N)NC(=O)[C@H](CO)NC(=O)[C@H](Cc2ccc(O)cc2)NC(=O)[C@H](C)NC(=O)[C@@H]2CCCN2C(=O)[C@@H](N)CSSC[C@@H](C(=O)O)NC(=O)CNC1=O` (H-CPAYSRYIGC-OH; disulfide 1-10), the Ki (on Plasma kallikrein [1]; at Plasma kallikrein [2]; in series [3]; on Plasminogen [4]; on Plasminogen [5]; at Prothrombin) was more than 25000 nM each time. Also, the figures for the Ki in [6] and in [7] were 2100 nM and more than 25000 nM, respectively. The K in series [8] was 0.00066 s⁻¹. Further, the values for the dissociation constant (Kd) in series [9] and in series [10] were 2.4 nM and 10.6 nM, respectively. The Activity entry (with CT26 [11]; in series [19]) was “Non-Toxic” throughout. Moreover, the IC50 (as a rule, the concentration at which inhibition is half-maximal) turned out to be 11.9 nM in [12] and 11.3 nM in series [13]. In the series with CT26 [14], the inhibition in vivo at 1.13 mg/kg is 36.1%. Also, the inhibition in vivo at 11.3 mg/kg came out at 49.8% in the series with CT26 [15], 50% with CT26 [16] and 51.7% in the series on CT26 [18]. In the series on CT26 [17], the outcome was inactive. Besides, in series [20], the Ratio Ki was found to be 81. The Stability entry in [21] is listed as “Unstable”.
